# Assay results gathered from unrelated publications.
# Lines come from different studies, so protocols differ.
# Target: Serine/threonine-protein kinase ULK3 (ULK3, Homo sapiens, UniProt Q6PHR2)
# Sequence (Q6PHR2 1-472, as in one of the studies): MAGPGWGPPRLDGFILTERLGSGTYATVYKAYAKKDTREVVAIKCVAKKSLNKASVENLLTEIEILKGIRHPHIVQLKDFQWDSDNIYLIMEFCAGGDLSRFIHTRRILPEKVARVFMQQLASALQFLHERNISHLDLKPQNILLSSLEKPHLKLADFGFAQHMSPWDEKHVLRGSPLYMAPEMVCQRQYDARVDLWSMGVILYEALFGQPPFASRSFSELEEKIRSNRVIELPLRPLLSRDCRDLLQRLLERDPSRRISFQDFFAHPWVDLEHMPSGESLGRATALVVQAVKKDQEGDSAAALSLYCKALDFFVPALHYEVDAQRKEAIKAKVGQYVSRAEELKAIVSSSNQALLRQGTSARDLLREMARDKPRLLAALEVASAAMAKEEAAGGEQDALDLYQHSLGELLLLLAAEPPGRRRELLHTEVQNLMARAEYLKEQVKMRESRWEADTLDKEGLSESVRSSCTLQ
Structure (SMILES),effect on,mode,method,tested at,endpoint,result
Cn1nc(C(F)(F)F)cc1-c1cnc(N2CCc3cc(S(=O)(=O)Nc4c(F)cc(Cl)cc4F)cc(N4CCCC4=O)c32)nc1,cell-free assay,,competition with immobilised ligand,1 µM,remaining binding,100%
CS(=O)(=O)CCNCc1ccc(-c2ccc3ncnc(Nc4ccc(OCc5cccc(F)c5)c(Cl)c4)c3c2)o1,cell-free assay,,,0.5 µM,remaining signal,106%
Cc1cc(NC(=O)c2cccc(S(F)(F)(F)(F)F)c2)cc(-n2ccn3nc(-c4cccnc4)cc23)c1,cell-free assay,,competition with immobilised ligand,1 µM,remaining binding,75.2%
Cc1ccc(C(=O)Nc2ccc(CN3CCN(C)CC3)c(C(F)(F)F)c2)cc1C#Cc1cnc2cccnn12,enzyme activity,inhibitor,,23.5 nM,remaining activity,61%
CCCS(=O)(=O)Nc1ccc(F)c(C(=O)c2c[nH]c3ncc(-c4ccc(Cl)cc4)cc23)c1F,enzyme activity,inhibitor,,1 µM,inhibition,< 10%
COc1cc2c(Nc3ccc(Br)cc3F)ncnc2cc1OCC1CCN(C)CC1,cell-free assay,,,0.5 µM,remaining signal,105%
O=C(Nc1cnn(-c2csc(C(=O)NC3COC3)c2)c1)Nc1c(F)cccc1Cl,enzyme activity,inhibitor,,5 µM,remaining activity,76.6%
Cc1cnc(NC2CCOCC2)nc1-n1cnc(C(=O)NC(CN)c2cc(F)cc(Cl)c2)c1 (centres unmarked),enzyme activity,inhibitor,radiometric,1 µM,remaining activity,91%
Oc1cccc(-c2nc(N3CCOCC3)c3oc4ncccc4c3n2)c1,cell-free assay,,,0.5 µM,remaining signal,99.7%
c1ccc(N2CCN(Cc3nc4ccccc4[nH]3)CC2)nc1,binding,,competition with immobilised ligand,1 µM,remaining binding,100%
CC(C)(O)[C@H]1CC[C@H](Nc2ccc3ncc(-c4cccc(C(F)(F)F)c4)n3n2)CC1,enzyme activity,inhibitor,,1 µM,remaining activity,86.2%
Nc1ncnc2occ(-c3ccc(NC(=O)Nc4cc(C(F)(F)F)ccc4F)cc3)c12,cell-free assay,inhibitor,,20 µM,remaining signal,0.6%
O=C1Nc2ccc(Cl)cc2C1=Cc1cc(Cl)c(O)c(Cl)c1,cell-free assay,,,0.5 µM,remaining signal,92.2%
C[C@@H](c1cccc(C#N)c1)n1cc(Cl)cc(C(N)=O)c1=N,cell-free assay,,competition with immobilised ligand,1 µM,remaining binding,75%
